Source: the array DNA melting data of Ke et al. (doi:10.1101/2024.01.08.574731)

Tests used:
[1] = folding enthalpy; higher = less favourable; fluorescence melt of hairpins on a sequencing array, two-state fit; settings: sodium 0.088 M
Summary of the method: (§1)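 Melting temperature and folding enthalpy were obtained by bootstrapped two-state fitting. Fits used Cy3 fluorescence of library hairpins with annealed Cy3 and quencher oligos on a sequenced MiSeq flow cell, imaged in 50 mM Na-HEPES pH 8.0, 25 mM NaCl in 2.5 °C steps up to 60 °C and normalised to pre-quench Cy3 and control constructs. Four replicates were combined by inverse-variance weighting, and fitted temperatures were raised by 9.35 °C to match UV melts.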

[2] = melting temperature; fluorescence melt of hairpins on a sequencing array, two-state fit, raised by 9.35 °C to match UV melts; settings: sodium 0.088 M
Summary of the method: as §1

Row | Sequence | folding enthalpy [1] | Tm [2]
1 | GAGCATGAAAATGCTC ((((((....)))))) | -33 kcal/mol | 63.2 °C
2 | GCTTCCGAAAGGAAAGC ((((((....))).))) | -38.7 kcal/mol | 54.3 °C
3 | GAGGCCGGAAACGACCCC (.((.((....)).)).) | -19.7 kcal/mol | 30.6 °C
4 | GATCTTTAGCAAGATC ((((((....)))))) | -28.2 kcal/mol | 37.1 °C
5 | GACGACGAAAGTCCTGTC ((((((....)))..))) | -16.4 kcal/mol | 31.4 °C
6 | GGATGGCGAAAGCCTCC (((.(((....)))))) | -18.6 kcal/mol | 55.6 °C
7 | GCGGCCCGCCGC ((((....)))) | -16.9 kcal/mol | 68.7 °C
8 | GCGAATCTTCGC ((((....)))) | -28 kcal/mol | 52.8 °C
9 | GGTAACGAAAGTTCTACC ((((((....)))..))) | -13.9 kcal/mol | 28.2 °C
10 | GCCAGTGGAAACACTAGC ((.((((....)))).)) | -21.9 kcal/mol | 39.9 °C
11 | GGTGTCGGAAACGGCATC (.((.((....)).)).) | -26.1 kcal/mol | 44.4 °C
12 | GATCACTCGAGTGATC ((((((....)))))) | -39.9 kcal/mol | 59.4 °C
13 | GAGTCGAAAGACTC (((((....))))) | -29.4 kcal/mol | 60.8 °C
14 | GCAGTGGGAAACCGTTGC (((..((....))..))) | -19.4 kcal/mol | 38.1 °C
15 | GATCTCTCCGAGATC ((((((...)))))) | -40.7 kcal/mol | 56.7 °C
16 | GAGGGACGAAAGTCTCTC (((.(((....))).))) | -32.4 kcal/mol | 55.4 °C
17 | GATCGCTCGAGCGATC ((((((....)))))) | -42.1 kcal/mol | 67.6 °C
18 | GGAACAGGAAACTGTCCC ((.((((....)))).)) | -23.1 kcal/mol | 39.9 °C
19 | GGTTGTGGAAACACAATC (.(((((....))))).) | -29.7 kcal/mol | 47.9 °C
20 | GATCAGTACCTGATC ((((((...)))))) | -44.9 kcal/mol | 48.9 °C
21 | GAGCACCGAAAGGTCTC (((.(((....)))))) | -24.1 kcal/mol | 47.6 °C
22 | GCTTCTCGAAAGAGGAGC (((.(((....))).))) | -36.1 kcal/mol | 56.1 °C
23 | GGGGATACGAAAGTACCC (((..(((....)))))) | -24.2 kcal/mol | 49.2 °C

Row | Sequence | folding enthalpy [1] | Tm [2]
24 | GTCTTCCGAAAGGAGAC (((.(((....)))))) | -23.4 kcal/mol | 47.6 °C
25 | GACGATGGAAACACCGTC ((((.((....)).)))) | -29.6 kcal/mol | 45.4 °C
26 | GTTCGCGAAAGCGGAAAC ((((((....)))..))) | -9.75 kcal/mol | 36.6 °C
27 | GATCACCGCGGTGATC ((((((....)))))) | -44.1 kcal/mol | 67.2 °C
28 | GTAGATGGAAACATTTAC (((.(((....))).))) | -17.3 kcal/mol | 32.1 °C
29 | GATCTTGTGAAGATC ((((((...)))))) | -28.9 kcal/mol | 42.4 °C
30 | GCTATGCGAAAGCAGGGC ((..(((....)))..)) | -22.2 kcal/mol | 54.8 °C
31 | GTTAGCGGAAACGCTAAC (((((((....))))))) | -42.7 kcal/mol | 66.7 °C
32 | GGAATGGGAAACCGTTCC ((((.((....)).)))) | -39.1 kcal/mol | 50.8 °C
33 | GATCGGCTCACCGATC ((((((....)))))) | -38.8 kcal/mol | 57.4 °C
34 | GCGACGGGAAACCGCCGC (((.(((....))).))) | -45.2 kcal/mol | 64.2 °C
35 | GATCGTCTTTACGATC ((((((....)))))) | -34.3 kcal/mol | 55.2 °C
36 | GGTTACGAAAGTATACC ((((((....))).))) | -23.8 kcal/mol | 43.1 °C
37 | GCGATGCGAAAGCTTAGC ((.(.((....)).).)) | -23.6 kcal/mol | 56.9 °C
38 | GCATCCCGAAAGGGTTGC (((.(((....))).))) | -30.1 kcal/mol | 60.1 °C
39 | GCTCGGCGAAAGCAAAGC (((..((....))..))) | -16.4 kcal/mol | 37.8 °C
40 | GTTCTCGAAAGAGTGAAC ((((((....)))..))) | -14.7 kcal/mol | 29.4 °C
41 | GACACTGGAAACAATGTC ((((.((....)).)))) | -33.6 kcal/mol | 31.9 °C
42 | GCCCGACGAAAGTCTGGC (((.(((....))).))) | -32.4 kcal/mol | 55.5 °C
43 | GATCCTTCGCAGGATC ((((((....)))))) | -37.3 kcal/mol | 51.2 °C
44 | GTGCGTCGAAAGACCCAC (((.(((....))).))) | -26.2 kcal/mol | 45.8 °C
45 | GTCTATGAAAATAGAC ((((((....)))))) | -32.8 kcal/mol | 49.5 °C
46 | GACACCACGAAAGTGGTC (((..(((....)))))) | -6.51 kcal/mol | 39 °C

Row | Sequence | folding enthalpy [1] | Tm [2]
47 | GATCAATCGTTTGATC ((((((....)))))) | -33.8 kcal/mol | 45.7 °C
48 | GCTTCCTCGAAAGAGAGC (((..(((....)))))) | -12.7 kcal/mol | 28.9 °C
49 | GTGGTCGAAAGACCCCAC ((((((....)))..))) | -9.79 kcal/mol | 38 °C
50 | GGAAGTCCGAAAGGATCC (((..(((....)))))) | -11.9 kcal/mol | 28.7 °C
51 | GATCTGCTCCAGATC ((((((...)))))) | -31.1 kcal/mol | 50.4 °C
52 | GCGGTATTCCGC ((((....)))) | -30.6 kcal/mol | 56.4 °C
53 | GATTTGCGAAAGCATATC (((.(((....))).))) | -22.9 kcal/mol | 43.1 °C
54 | GCGATCGAAAGATGCCGC ((((((....)))..))) | -17 kcal/mol | 39.6 °C
55 | GTTGGCGAAAGCCGCAAC ((((((....)))..))) | -9.16 kcal/mol | 26.3 °C
56 | GTTCGGGGAAACCTGGAC ((.(.((....)).).)) | -20.2 kcal/mol | 36.8 °C
57 | GCCGATCGAAAGATGGC (((.(((....)))))) | -26.7 kcal/mol | 54.5 °C
58 | CGGTCGGAAACGAGCCG ((((((....))).))) | -21.6 kcal/mol | 51.2 °C
59 | GATCTAGCGGTAGATC ((((((....)))))) | -32.2 kcal/mol | 44 °C
60 | GTCTGTGGAAACGTAGAC ((((..(....)..)))) | -23.6 kcal/mol | 37.2 °C
61 | GTATGAGCGAAAGCTTAC (((..(((....)))))) | -9.43 kcal/mol | 30.1 °C
62 | GTCGACGAAAGTCAGGAC ((((((....)))..))) | -17.6 kcal/mol | 41.7 °C
63 | GTCGGTGGAAACGTCGAC ((((..(....)..)))) | -19.7 kcal/mol | 45.3 °C
64 | GTCTGTGGAAACATAGAC ((((.((....)).)))) | -31.2 kcal/mol | 44.5 °C
65 | GCAGAGCGAAAGCTGAGC ((..(((....)))..)) | -11.8 kcal/mol | 43.1 °C
66 | ACATTGAAAAATGT (((((....))))) | -13.4 kcal/mol | 32.9 °C
67 | GGGATCGAAAGATACCCC ((((((....)))..))) | -18.1 kcal/mol | 51.6 °C
68 | GTCGGCGGAAACGTCGGC (.((.((....)).)).) | -35.5 kcal/mol | 54 °C
69 | GAATGCGGAAACACATTC (((((.(....).))))) | -32.6 kcal/mol | 39.8 °C
